# From ChEMBL document CHEMBL3351505, “Ultrasound-assisted synthesis of novel 1,2,3-triazoles coupled diaryl sulfone moieties by the CuAAC reaction, and biological evaluation of them as antioxidant and antimicrobial agents” (Eur J Med Chem, 2014)
# Activity calls are given as the source filed them. No cut-off for these calls is given here.
# Experiments:
# Staphylococcus aureus [1] = assay: Antibacterial activity against Staphylococcus aureus ATCC 29213 using 100 uL of test compound after 24 hrs by agar well diffusion method; type: functional
# How it was run: (§1)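 Agar well diffusion. Nutrient agar was spread with bacterial suspension at 1×10⁸ CFU/mL, and 10 mm wells were cut. Wells were loaded with compound solution made at 200 mg per 1 mL DMSO. Plates were incubated 24 h at 37 °C and inhibition zones were measured. DMSO served as the negative control.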
# Bacillus subtilis [2] = assay: Antibacterial activity against Bacillus subtilis ATCC 6633 using 100 uL of test compound after 24 hrs by agar well diffusion method; type: functional; how it was run: as §1
# Priestia megaterium [3] = assay: Antibacterial activity against Bacillus megaterium ATCC 9885 using 100 uL of test compound after 24 hrs by agar well diffusion method; type: functional; how it was run: as §1
# Micrococcus luteus [4] = assay: Antibacterial activity against Sarcina lutea using 100 uL of test compound after 24 hrs by agar well diffusion method; type: functional; how it was run: as §1
# Klebsiella pneumoniae [5] = assay: Antibacterial activity against Klebsiella pneumoniae ATCC 13883 using 100 uL of test compound after 24 hrs by agar well diffusion method; type: functional; how it was run: as §1
# Pseudomonas aeruginosa [6] = assay: Antibacterial activity against Pseudomonas aeruginosa ATCC 27953 using 100 uL of test compound after 24 hrs by agar well diffusion method; type: functional; how it was run: as §1
# Escherichia coli [7] = assay: Antibacterial activity against Escherichia coli ATCC 25922 using 100 uL of test compound after 24 hrs by agar well diffusion method; type: functional; how it was run: as §1
# Candida albicans [8] = assay: Antifungal activity against Candida albicans NRRL Y-477 using 100 uL of test compound after 48 hrs by agar well diffusion method; type: functional
# How it was run: (§2)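 Agar well diffusion. Sabouraud dextrose agar was spread with yeast or fungal suspension at 1×10⁶ CFU/mL, and 10 mm wells were cut. Wells were loaded with compound solution made at 200 mg per 1 mL DMSO. Plates were incubated 48 h at 28 °C and inhibition zones were measured. DMSO served as the negative control.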
# Saccharomyces cerevisiae [9] = assay: Antifungal activity against Saccharomyces cerevisiae using 100 uL of test compound after 48 hrs by agar well diffusion method; type: functional; how it was run: as §2
# Aspergillus niger [10] = assay: Antifungal activity against Aspergillus niger using 100 uL of test compound after 48 hrs by agar well diffusion method; type: functional; how it was run: as §2
# Staphylococcus aureus [11] = assay: Antibacterial activity against Staphylococcus aureus ATCC 29213 after 24 hrs by two fold serial dilution method; type: functional
# Bacillus subtilis [12] = assay: Antibacterial activity against Bacillus subtilis ATCC 6633 after 24 hrs by two fold serial dilution method; type: functional
# Priestia megaterium [13] = assay: Antibacterial activity against Bacillus megaterium ATCC 9885 after 24 hrs by two fold serial dilution method; type: functional
# Micrococcus luteus [14] = assay: Antibacterial activity against Sarcina lutea after 24 hrs by two fold serial dilution method; type: functional
# Klebsiella pneumoniae [15] = assay: Antibacterial activity against Klebsiella pneumoniae ATCC 13883 after 24 hrs by two fold serial dilution method; type: functional
# Pseudomonas aeruginosa [16] = assay: Antibacterial activity against Pseudomonas aeruginosa ATCC 27953 after 24 hrs by two fold serial dilution method; type: functional
# Escherichia coli [17] = assay: Antibacterial activity against Escherichia coli ATCC 25922 after 24 hrs by two fold serial dilution method; type: functional
# Candida albicans [18] = assay: Antifungal activity against Candida albicans NRRL Y-477 after 48 hrs by two fold serial dilution method; type: functional
# How it was run: (§3)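 Two-fold serial broth dilution in a suitable broth, run only on compounds giving inhibition zones of at least 16 mm. Final concentrations were […]. Each 5 mL received 0.1 mL inoculum and was incubated 48 h at 28 °C. MIC was the lowest concentration without growth.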
# Saccharomyces cerevisiae [19] = assay: Antifungal activity against Saccharomyces cerevisiae after 48 hrs by two fold serial dilution method; type: functional; how it was run: as §3
# Aspergillus niger [20] = assay: Antifungal activity against Aspergillus niger after 48 hrs by two fold serial dilution method; type: functional; how it was run: as §3
# [21] = Antioxidant activity assessed as DPPH free radical scavenging activity by spectrophotometric assay; type: physicochemical
# How it was run: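 Sample solutions at several concentrations were added to 0.004% DPPH in methanol and incubated 60 min in the dark. Absorbance was read at 517 nm against a blank. Inhibition % = (A_blank − A_sample)/A_blank × 100, where the control contained all reagents except the test compound.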
SMILES,diameter of the inhibition zone (DIZ) (Staphylococcus aureus [1]) [mm],diameter of the inhibition zone (DIZ) (Bacillus subtilis [2]) [mm],diameter of the inhibition zone (DIZ) (Priestia megaterium [3]) [mm],diameter of the inhibition zone (DIZ) (Micrococcus luteus [4]) [mm],diameter of the inhibition zone (DIZ) (Klebsiella pneumoniae [5]) [mm],diameter of the inhibition zone (DIZ) (Pseudomonas aeruginosa [6]) [mm],diameter of the inhibition zone (DIZ) (Escherichia coli [7]) [mm],diameter of the inhibition zone (DIZ) (Candida albicans [8]),diameter of the inhibition zone (DIZ) (Saccharomyces cerevisiae [9]),diameter of the inhibition zone (DIZ) (Aspergillus niger [10]) [mm],"MIC (Staphylococcus aureus [11]; ATCC 29213, 24 h) [µg/mL]","MIC (Bacillus subtilis [12]; ATCC 6633, 24 h) [µg/mL]","MIC (Priestia megaterium [13]; ATCC 9885, 24 h) [µg/mL]",MIC (Micrococcus luteus [14]) [µg/mL],"MIC (Klebsiella pneumoniae [15]; ATCC 13883, 24 h) [µg/mL]",MIC (Pseudomonas aeruginosa [16]),MIC (Saccharomyces cerevisiae [19]),MIC (Aspergillus niger [20]) [µg/mL],IC50 [21],MIC (Candida albicans [18]),other results
O=C(Cn1cc(COC(Cc2cn(CC(=O)c3ccc(F)cc3)nn2)c2ccc(S(=O)(=O)c3ccccc3)cc2)nn1)c1ccc(F)cc1 (stereo unspecified),26,19,17,20,16,15,14,22 mm,19 mm,32,100,200,200,200,200,inactive,200 µg/mL,50,275 µg/mL,,"MIC (Escherichia coli [17]): inactive; MIC (Candida albicans [18]; NRRL Y-477, 48 h): 200 µg/mL"
CC(Cc1cn(CC(=O)c2ccc(Br)cc2)nn1)(OCc1cn(CC(=O)c2ccc(Br)cc2)nn1)c1ccc(S(=O)(=O)c2ccccc2)cc1 (stereo unspecified),24,14,23,24,26,26,24,15 mm,14 mm,32,100,,100,100,100,100 µg/mL,inactive,25,Not Active,inactive,"MIC (Bacillus subtilis [12]): inactive; MIC (Escherichia coli [17]; ATCC 25922, 24 h): 100 µg/mL"
CC(O)(Cc1cn(CC(=O)c2ccccc2)nn1)c1ccc(S(=O)(=O)c2ccccc2)cc1 (stereo unspecified),18,19,15,22,13,19,14,15 mm,14 mm,32,200,200,,200,,200 µg/mL,inactive,50,600 µg/mL,inactive,MIC (Priestia megaterium [13]): inactive; MIC (Klebsiella pneumoniae [15]): inactive; MIC (Escherichia coli [17]): inactive
CC(O)(Cc1cn(Cc2ccccc2)nn1)c1ccc(S(=O)(=O)c2ccccc2)cc1 (stereo unspecified),22,16,17,23,24,23,22,19 mm,16 mm,32,200,200,200,200,100,200 µg/mL,200 µg/mL,25,600 µg/mL,,"MIC (Escherichia coli [17]; ATCC 25922, 24 h): 200 µg/mL; MIC (Candida albicans [18]; NRRL Y-477, 48 h): 200 µg/mL"
CC(Cc1cn(CC(=O)c2ccc(F)cc2)nn1)(OCc1cn(CC(=O)c2ccc(F)cc2)nn1)c1ccc(S(=O)(=O)c2ccccc2)cc1 (stereo unspecified),27,15,17,26,26,27,25,inactive,15 mm,34,100,,200,50,100,100 µg/mL,inactive,25,150 µg/mL,inactive,"MIC (Bacillus subtilis [12]): inactive; MIC (Escherichia coli [17]; ATCC 25922, 24 h): 100 µg/mL"
O=C(Cn1cc(CC(O)c2ccc(S(=O)(=O)c3ccccc3)cc2)nn1)c1ccc(F)cc1 (stereo unspecified),14,19,17,20,15,19,14,13 mm,inactive,32,,200,200,200,,200 µg/mL,inactive,50,275 µg/mL,inactive,MIC (Staphylococcus aureus [11]): inactive; MIC (Klebsiella pneumoniae [15]): inactive; MIC (Escherichia coli [17]): inactive
